The values below come from ChEMBL document CHEMBL1127499, “S-glucosylated hydantoins as new antiviral agents” (1994).

SMILES strings stand for the structures.

Common to all, as to assay type: functional
A short description of test [1]: Selectivity index against HSV-1 was determined as CD50/ED50 ratio. In a few lines:
(§1)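 CD50 (50% reduction of proliferation of uninfected Vero cells) divided by ED50 (50% protection against HSV-1 or HSV-2 in Vero cells, antigen ELISA after 5 days). Each is the mean of three independent determinations.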

The subject of test [2] is Vero. As to the kind of experiment: Cytotoxic dose of compound required to reduce the viability of normal uninfected vero cells by 50%. The settings on record: Chlorocebus sabaeus, read-out: CD50 (the source's name). The procedure, abridged:
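Uninfected Vero cells were grown with compound, and cytotoxicity was read as concentration-dependent inhibition of cell proliferation relative to control cultures. CD50 is the dose reducing viability by 50%, mean of three independent determinations.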

The nature of test [3]: Selectivity index against HSV-2 was determined as CD50/ED50 ratio. In a few lines:
as §1

Test [4] deals with Vero. As to the kind of experiment: Antiviral activity against HSV-2 (Herpes simplex virus) in vero cells. The conditions noted are these: Chlorocebus sabaeus, read-out: ED50 (the source's name). The procedure, abridged:
(§2)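 Vero target cells infected with HSV-1 McIntyre or HSV-2 MS for 2.5 h, washed, then mixed 1:50 with uninfected Vero cells preincubated 2.5 h with compound. Virus antigen in culture medium measured by HSV-1/HSV-2 antigen ELISA. ED50 is the dose giving 50% protection, mean of three independent determinations.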

Test [5] deals with Vero. As to the kind of experiment: Antiviral activity against HSV-1 (Herpes simplex virus) in vero cells. The settings on record: Chlorocebus sabaeus, read-out: ED50 (the source's name). The procedure, abridged: as §2

On to `Nc1nc2c(ncn2COCCO)c(=O)[nH]1` [ACYCLOVIR], for which the Selectivity index in test [1] and in test [3] was > 100 in each case. Further, the CC50 in test [2] was > 50 µM. The EC50 in test [4] and in test [5] was 0.5 µM each time.

Regarding `CC(=O)OCC1OC(SC2=N/C(=C\c3cccs3)C(=O)N2c2cccc(C)c2)C(OC(C)=O)C(OC(C)=O)C1OC(C)=O` (stereo not drawn), the Selectivity index is 2.5 in test [1] and 1.3 in test [3]. The CC50 in test [2] was 25 µM. Besides, the EC50 in test [4] worked out at 19 µM; in test [5], 10 µM.

In the case of `CCOC(=O)c1ccc(N2C(=O)/C(=C/c3cccs3)N=C2SC2OC(COC(C)=O)C(OC(C)=O)C(OC(C)=O)C2OC(C)=O)cc1` (stereo not drawn), the Selectivity index in test [1] stood at 1.4; in test [3], 1. For the same compound, the CC50 in test [2] was 46 µM. In addition, the EC50 in test [4] is 46 µM; in test [5], 32 µM.

Regarding `COc1ccc(N2C(=O)/C(=C/c3cccs3)N=C2SC2OC(COC(C)=O)C(OC(C)=O)C(OC(C)=O)C2OC(C)=O)cc1` (stereo not drawn), the Selectivity index in test [1] and in test [3] was 1.3 throughout. Further, in test [2], the CC50 was determined as 35 µM. For the same compound, the EC50 in test [4] and in test [5] was 27 µM each time.

In the case of `CC(=O)OCC1OC(Sc2nc(/C=C3\C=Nc4ccccc43)c(O)n2-c2ccccc2)C(OC(C)=O)C(OC(C)=O)C1OC(C)=O` (stereo not drawn), the Selectivity index is > 2.2 in test [1] and > 2.5 in test [3]. The CC50 in test [2] is > 100 µM. Also, the EC50 stood at 40 µM in test [4] and 46 µM in test [5].

In the case of `CC(=O)OCC1OC(SC2=N/C(=C\c3cccs3)C(=O)N2c2ccc(Cl)cc2)C(OC(C)=O)C(OC(C)=O)C1OC(C)=O` (stereo not drawn), the Selectivity index in test [1] turned out to be 33; in test [3] it was 20. Moreover, the CC50 in test [2] amounted to 20 µM. Besides, the EC50 was determined as 1 µM in test [4] and 0.6 µM in test [5].

For the compound `CC(=O)OCC1OC(SC2=NC(=C(C)C)C(=O)N2c2ccccc2)C(OC(C)=O)C(OC(C)=O)C1OC(C)=O` (stereo not drawn), the Selectivity index in test [1] was > 1.6; in test [3], > 2. Further, in test [2], the CC50 was > 200 µM. Further, the EC50 was determined as 100 µM in test [4] and 119 µM in test [5].

On to `O=c1[nH]c(=O)n([C@H]2C[C@H](O)[C@@H](CO)O2)cc1/C=C/Br` [BRIVUDINE], for which the figures for the Selectivity index in test [1] and in test [3] were > 333 and > 15, respectively. The CC50 in test [2] is > 100 µM. Moreover, the EC50 in test [4] came out at 6.8 µM; in test [5] it was 0.3 µM.

For the compound `CC(=O)OCC1OC(SC2=N/C(=C\c3ccccc3)C(=O)N2c2ccccc2)C(OC(C)=O)C(OC(C)=O)C1OC(C)=O` (stereo not drawn), the CC50 in test [2] was > 100 µM. For the same compound, the EC50 was 100 µM in test [4] and > 100 µM in test [5].

Turning to `CC(=O)OCC1OC(SC2=N/C(=C\c3cccs3)C(=O)N2c2ccccc2)C(OC(C)=O)C(OC(C)=O)C1OC(C)=O` (stereo not drawn), the Selectivity index in test [1] is 60; in test [3], 34. Further, the CC50 in test [2] amounted to 24 µM. The EC50 worked out at 0.7 µM in test [4] and 0.4 µM in test [5].
